In PubChem BioAssay:
The source made the active and inactive calls.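 How the source made its calls, unless noted: active means Her2 level under about 52% in both replicate screens, with viability over 70% of control (limit read from the data); inconclusive means Her2 under the limit in one screen only, or viability under 70%; inactive means Her2 level above the set limit.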

Columns and labels:
[1] = reducers of endogenous Her2 protein level, primary screen, SKBR3 breast tumor cells, AlphaScreen, ATP viability (AID 461); conditions: 18-24 h, measured here: SKBR3 viability, ATP luminescence, at 10 µM;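 on Her2 level: lower value means less Her2 protein in the cells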;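 on viability: percent of carrier control wells set as 100% viability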
[2] = target: Receptor tyrosine-protein kinase erbB-2 (Homo sapiens) (UniProt P04626); experiment: as above; conditions: 18-24 h, at 10 µM, stronger effect = lower value
Chain of Receptor tyrosine-protein kinase erbB-2 (Homo sapiens) (P04626 whole entry, looked up): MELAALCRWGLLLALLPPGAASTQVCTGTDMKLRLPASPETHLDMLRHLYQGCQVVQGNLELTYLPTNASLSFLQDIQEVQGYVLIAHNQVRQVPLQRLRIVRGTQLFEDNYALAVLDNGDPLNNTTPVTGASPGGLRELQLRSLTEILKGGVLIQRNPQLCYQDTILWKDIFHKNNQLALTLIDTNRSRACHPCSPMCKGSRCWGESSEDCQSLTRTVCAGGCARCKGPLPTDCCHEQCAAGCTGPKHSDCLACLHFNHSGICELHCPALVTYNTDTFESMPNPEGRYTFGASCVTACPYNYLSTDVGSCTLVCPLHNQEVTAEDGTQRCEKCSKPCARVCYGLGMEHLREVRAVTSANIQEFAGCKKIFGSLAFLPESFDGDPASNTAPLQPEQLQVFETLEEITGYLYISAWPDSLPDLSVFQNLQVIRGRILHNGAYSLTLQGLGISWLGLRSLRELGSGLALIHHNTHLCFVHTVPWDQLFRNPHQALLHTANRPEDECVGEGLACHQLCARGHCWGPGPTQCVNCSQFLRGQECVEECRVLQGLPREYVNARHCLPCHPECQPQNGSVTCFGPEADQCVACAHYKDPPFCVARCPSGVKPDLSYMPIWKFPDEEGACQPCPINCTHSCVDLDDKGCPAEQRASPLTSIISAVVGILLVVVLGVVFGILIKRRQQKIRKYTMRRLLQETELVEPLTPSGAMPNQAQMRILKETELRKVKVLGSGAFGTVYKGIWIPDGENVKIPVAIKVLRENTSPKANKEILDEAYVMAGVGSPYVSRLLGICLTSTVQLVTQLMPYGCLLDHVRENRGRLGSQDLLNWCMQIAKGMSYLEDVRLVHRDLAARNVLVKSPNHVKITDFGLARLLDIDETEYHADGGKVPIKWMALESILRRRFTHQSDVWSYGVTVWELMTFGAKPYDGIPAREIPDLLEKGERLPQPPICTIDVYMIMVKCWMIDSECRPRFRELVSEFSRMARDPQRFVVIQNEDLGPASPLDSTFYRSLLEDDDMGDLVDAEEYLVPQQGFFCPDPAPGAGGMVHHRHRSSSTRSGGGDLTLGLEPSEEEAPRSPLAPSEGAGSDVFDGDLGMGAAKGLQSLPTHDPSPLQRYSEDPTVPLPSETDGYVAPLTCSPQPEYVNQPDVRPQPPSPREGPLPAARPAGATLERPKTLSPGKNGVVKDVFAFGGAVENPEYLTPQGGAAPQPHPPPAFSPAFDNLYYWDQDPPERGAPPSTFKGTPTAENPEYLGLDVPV

[3] = SK-BR-3 cell growth inhibitors, pilot screen, 24 h, human (AID 572;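 active means viability at or below 10% of carrier control in both of two separate runs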;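 further: compound exposure lasted between 18 and 24 h rather than exactly 24 h; 100% = carrier-treated control wells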); conditions: SK-BR-3 viability, CellTiter-Glo luminescence, at 10 µM, stronger effect = lower value
[4] = HUVEC growth inhibition – cell-based, human, primary screen (AID 575;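 active means viability at or below 30% in both replicate assays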;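 further: 100% = median of untreated cell wells with 0.1% DMSO on each plate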); conditions: HUVEC proliferation, CellTiter-Glo luminescence, 72 h; at 10 µM; stronger effect = lower value
Method in brief: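 Test system: primary human umbilical vein endothelial cells; medium: endothelial basal medium with 2% FBS plus growth supplements; dosing: 10 µM compound only; times: 72 h treatment at 37 °C; signal: CTG luminescence; read-out: % viability relative to median vehicle-well signal on each plate; control set: vehicle and MePR control wells; plate: 384-well, collagen-coated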

[5] = growth inhibitors of H69AR lung tumor, primary screen, human, duplicate replicates (AID 580;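 active means viability at or under a set limit in both replicates, limit being median viability minus 3 SD, cut at about 48% in these data, passing the limit was not always enough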;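 further: 100% = mean luminescence of untreated wells and 0% = no signal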); conditions: H69AR lung tumor cells viability, ATP luminescence, 72 h; at 10 µM; stronger effect = lower value
[6] = reversal of MRP1-mediated doxorubicin resistance, pilot screen, H69AR cells, doxorubicin co-treatment (AID 601;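 active means viability loss from added drug above about 55%, and viability with drug at most 40%, in both replicates, limit read from the data, passing the limit was not always enough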); conditions: CellTiter-Glo, 72 h, at 10 µM; for differential viability (reversal): stronger effect = higher value
[7] = 384-well plate pilot, post-Golgi transport modulator project, inhibition of yeast transport mutant growth (AID 636; in the data active means inhibition above about 31%); conditions: absorbance 615 nm, about 18 h, stronger effect = higher value
[8] = growth suppression of yeast trafficking mutant, preliminary HTS, modulators of trafficking downstream of Golgi apparatus project, 1536-format plate, OD 615 nm (AID 637; in the data active means inhibition above about 30%); conditions: yeast transport mutant growth, absorbance 615 nm, 18 h; stronger effect = higher value
[9] = H69AR cells + 2 uM doxorubicin, measured here: viability with 2 uM doxorubicin, stronger effect = lower value
[10] = H69AR cells, compound alone cytotoxicity

SMILES	viability [1]	Her2 level [2]	viability [3]	viability [4]	viability [5]	differential viability (reversal) ([6]; H69AR cells + 2 uM doxorubicin)	viability [6, 9]	viability [6, 10]	inhibition [7]	inhibition [8]
Cc1ccc2ncnc(NCCCN3CCOCC3)c2c1	98.5%	120% (inactive)	98.5% (inactive)	91.4% (inactive)	101% (inactive)	-0.115% (inactive)	102%	101%	-0.79% (inactive)	5.41% (inactive)
CCOC(=O)N1CCN(S(=O)(=O)c2cc(C)c(C)cc2C)CC1	96.5%	87% (inactive)	96.5% (inactive)	104% (inactive)	95.3% (inactive)	6.04% (inactive)	89.3%	95.3%	-4.34% (inactive)	2.22% (inactive)
CCOC(=O)c1cc2c(=O)n3cccc(C)c3nc2n(Cc2ccco2)c1=NC(=O)c1cccnc1	92.5%	82% (inactive)	92.5% (inactive)	71.4% (inactive)	80.7% (inactive)	8.21% (inactive)	72.4%	80.7%	-1.71% (inactive)	2.58% (inactive)
O=C(NC1CC1)C1CCN(c2ccc(S(=O)(=O)N3CCOCC3)cc2)CC1	92.5%	138% (inactive)	92.5% (inactive)	83% (inactive)	94.7% (inactive)	17.1% (inactive)	77.7%	94.7%	-0.13% (inactive)	-10% (inactive)
COc1ccc(NC(=O)CN2CCN(S(=O)(=O)c3ccc(Cl)cc3)CC2)cc1	92%	76% (inactive)	92% (inactive)	88% (inactive)	81.8% (inactive)	-11.3% (inactive)	93.1%	81.8%	-6.18% (inactive)	-11% (inactive)
CN(C)C=Nc1nonc1N	110%	106% (inactive)	110% (inactive)	95.3% (inactive)	94.1% (inactive)	2.63% (inactive)	91.4%	94.1%	-5.53% (inactive)	1.97% (inactive)
Cc1cc(Nc2ccccc2)n(CCC#N)n1	83.5%	84.5% (inactive)	83.5% (inactive)	105% (inactive)	102% (inactive)	9.18% (inactive)	92.9%	102%	-5.73% (inactive)	7.7% (inactive)
O=c1oc2ccccc2c(O)c1C=NCc1ccccn1	88%	93.5% (inactive)	88% (inactive)	67.6% (inactive)	76.8% (inactive)	-10.5% (inactive)	87.3%	76.8%	-8.11% (inactive)	-5.57% (inactive)
c1ccc(-c2noc(C34CC5CC(CC(C5)C3)C4)n2)nc1	130%	106% (inactive)	130% (inactive)	94.8% (inactive)	83.4% (inactive)	17.3% (inactive)	66.2%	83.4%	-4.87% (inactive)	2.13% (inactive)
COc1ccccc1N1CCN(C(=O)C(Cc2ccccc2)NC(=O)C2CCCCC2)CC1 (stereo not given)	73.5%	85.5% (inactive)	73.5% (inactive)	74.8% (inactive)	90.6% (inactive)	3.88% (inactive)	86.7%	90.6%	-5.84% (inactive)	-2.62% (inactive)
CN(CCc1ccccn1)C(=O)CCNC(=O)Cn1cnc2ccccc2c1=O	99.5%	97.5% (inactive)	99.5% (inactive)	88.9% (inactive)	96.4% (inactive)	13.9% (inactive)	82.5%	96.4%	-2.86% (inactive)	-1.9% (inactive)
Cn1c(-n2c(-c3ccco3)nc3ccccc3c2=O)nc2ccccc21	83%	98% (inactive)	83% (inactive)	89.9% (inactive)	90.3% (inactive)	5.28% (inactive)	85%	90.3%	-1.47% (inactive)	6.56% (inactive)
CCOc1ccc(N2C(N)=NC(N)=NC2(C)C)cc1	92.5%	85% (inactive)	92.5% (inactive)	101% (inactive)	75.4% (inactive)	-26.6% (inactive)	102%	75.4%	-0.26% (inactive)	12.1% (inactive)
Cc1ccc(C(=O)NCc2ccc3c(c2)OCO3)cc1S(=O)(=O)N1CCCCC1	91.5%	100% (inactive)	91.5% (inactive)	96.6% (inactive)	96.2% (inactive)	-2.33% (inactive)	98.5%	96.2%	-3.2% (inactive)	-7.14% (inactive)
CCCSc1nc2c(cnn2-c2ccc(Cl)cc2)c(=O)[nH]1	106%	89.5% (inactive)	106% (inactive)	98.1% (inactive)	79% (inactive)	-3.71% (inactive)	82.7%	79%	-6.23% (inactive)	0.95% (inactive)
CN1/C(=C\C(=O)C(F)F)C(C)(C)c2ccccc21	90%	100% (inactive)	90% (inactive)	99.5% (inactive)	107% (inactive)	19.5% (inactive)	87.4%	107%	-0.53% (inactive)	1.77% (inactive)
